Data: ChEMBL document CHEMBL1122644, “Ring-substituted 1,2-dialkylated 1,2-bis(hydroxyphenyl)ethanes. 2. Synthesis and estrogen receptor binding affinity of 4,4'-, 5,5'-, and 6,6'-disubstituted metahexestrols” (J Med Chem, 1984)

Assays:
[1] = target: Estrogen receptor (Bos taurus) (UniProt Q9XSB5+P49884); test: Relative binding affinity for calf uterine estrogen receptor is the ratio of molar concentrations of 17-beta-estradiol and compound required to decrease amount of bound [3H]-E2 by 50% X 100.; format: protein assay
Procedure, shortened: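 Calf uterine cytosol incubated with [3H]estradiol and competitor at 4 °C for 16 h. Free ligand removed with dextran-coated charcoal, then centrifuged and a supernatant aliquot counted. Six competitor concentrations chosen to span 50% competition on a semilog plot. Molar concentrations of unlabeled estradiol and test compound giving 50% reduction in binding were read from the plot.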

[2] = target: T1, Estrogen receptor (Mus musculus) (UniProt O08537+P19785); test: Anti-estrogenic activity in mouse uterotrophic assay at 0 ug; format: functional; parameters: unit not given here
Procedure, shortened: (§1)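 Immature female NMRI mice, 20 days old (14.5 ± 1.2 g), randomized into groups of 10. Test compound in olive oil (0.1 mL) given subcutaneously daily for 3 days alongside estrone stimulation. Uteri removed 24 h after last injection, fixed in Bouin's solution, washed, dried and weighed. Readout is inhibition of estrone-stimulated uterine growth.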

[3] = target: T1, Estrogen receptor (Mus musculus); test: (§2) Anti-estrogenic activity in mouse uterotrophic assay at 1 ug; format: functional; parameters: unit not given here; procedure, shortened: as §1
[4] = target: T1, Estrogen receptor (Mus musculus); test: Anti-estrogenic activity in mouse uterotrophic assay at 100 ug; format: functional; parameters: unit not given here; procedure, shortened: as §1
[5] = target: T1, Estrogen receptor (Mus musculus); test: Anti-estrogenic activity in mouse uterotrophic assay at 25 ug; format: functional; procedure, shortened: as §1
[6] = target: T1, Estrogen receptor (Mus musculus); test: Anti-estrogenic activity in mouse uterotrophic assay at 250 ug; format: functional; procedure, shortened: as §1
[7] = target: T1, Estrogen receptor (Mus musculus); test: Anti-estrogenic activity in mouse uterotrophic assay at 5 ug; format: functional; procedure, shortened: as §1
[8] = target: T1, Estrogen receptor (Mus musculus); test: Anti-estrogenic activity in mouse uterotrophic assay at 50 ug; format: functional; procedure, shortened: as §1
[9] = target: T1, Estrogen receptor (Mus musculus); test: Estrogenic activity in mouse uterotrophic assay at 8 ug; format: functional
Procedure, shortened: (§3)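 Uterotrophic test in 20-day-old immature female NMRI mice (14.5 ± 1.2 g), 10 per group. Daily s.c. injections of compound in 0.1 mL olive oil for 3 days. Uteri excised 24 h after final dose, Bouin-fixed, washed, dried and weighed to measure stimulation of uterine growth.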

[10] = target: T1, Estrogen receptor (Mus musculus); test: Estrogenic activity in mouse uterotrophic assay at 80 ug; format: functional; procedure, shortened: as §3
[11] = target: T1, Estrogen receptor (Mus musculus); test: Estrogenic activity in mouse uterotrophic assay at 800 ug; format: functional; procedure, shortened: as §3
[12] = target: T1, Estrogen receptor (Mus musculus); test: Estrogenic activity in mouse uterotrophic assay at 0 ug; format: functional; parameters: unit not given here; procedure, shortened: as §3
[13] = target: T1, Estrogen receptor (Mus musculus); test: Estrogenic activity in mouse uterotrophic assay at 16 ug; format: functional; procedure, shortened: as §3
[14] = target: T1, Estrogen receptor (Mus musculus); test: Estrogenic activity in mouse uterotrophic assay at 2 ug; format: functional; procedure, shortened: as §3
[15] = target: T1, Estrogen receptor (Mus musculus); test: Estrogenic activity in mouse uterotrophic assay at 240 ug; format: functional; procedure, shortened: as §3
[16] = target: T1, Estrogen receptor (Mus musculus); test: Anti-estrogenic activity as inhibition of estrone-stimulated uterine growth in mice at 50 mg/kg; format: functional, organism-based; parameters: dose 50 mg/kg; procedure, shortened: as §1
[17] = target: T1, Estrogen receptor (Mus musculus); test: Anti-estrogenic activity as inhibition of estrone-stimulated uterine growth in mice at 5 mg/kg; format: functional, organism-based; parameters: dose 5 mg/kg; procedure, shortened: as §1
[18] = target: T1, Estrogen receptor (Mus musculus); test: Anti-estrogenic activity as inhibition of estrone-stimulated uterine growth in mice at 25 mg/kg; format: functional, organism-based; parameters: dose 25 mg/kg; procedure, shortened: as §1
[19] = target: T1, Estrogen receptor (Mus musculus); test: Anti-estrogenic activity as inhibition of estrone-stimulated uterine growth in mice at 100 mg/kg; format: functional, organism-based; parameters: dose 100 mg/kg; procedure, shortened: as §1
[20] = target: T1, Estrogen receptor (Mus musculus); test: Anti-estrogenic activity as inhibition of estrone-stimulated uterine growth in mice at 1 mg/kg; format: functional, organism-based; parameters: dose 1 mg/kg; procedure, shortened: as §1
[21] = target: T1, Estrogen receptor (Mus musculus); test: Anti-estrogenic activity as inhibition of estrone-stimulated uterine growth in mice at 250 mg/kg; format: functional, organism-based; parameters: dose 250 mg/kg; procedure, shortened: as §1
[22] = target: T1, Estrogen receptor (Mus musculus); test: Anti-estrogenic activity in mouse uterotrophic assay at 10 ug; format: functional; parameters: unit not given here; procedure, shortened: as §1
[23] = target: T1, Estrogen receptor (Mus musculus); test: as §2; format: functional; procedure, shortened: as §1
[24] = target: T1, Estrogen receptor (Mus musculus); test: Estrogenic activity in mouse uterotrophic assay at 1 ug; format: functional; procedure, shortened: as §3
[25] = target: T1, Estrogen receptor (Mus musculus); test: Estrogenic activity in mouse uterotrophic assay at 10 ug; format: functional; parameters: unit not given here; procedure, shortened: as §3
[26] = target: T1, Estrogen receptor (Mus musculus); test: Estrogenic activity in mouse uterotrophic assay at 100 ug; format: functional; parameters: unit not given here; procedure, shortened: as §3
[27] = target: T1, Estrogen receptor (Mus musculus); test: Estrogenic activity in mouse uterotrophic assay at 1000 ug; format: functional; parameters: unit not given here; procedure, shortened: as §3
[28] = target: T1, Estrogen receptor (Mus musculus); test: Estrogenic activity in mouse uterotrophic assay at 0.1 ug; format: functional; procedure, shortened: as §3

T1 sequence (O08537 whole entry, looked up): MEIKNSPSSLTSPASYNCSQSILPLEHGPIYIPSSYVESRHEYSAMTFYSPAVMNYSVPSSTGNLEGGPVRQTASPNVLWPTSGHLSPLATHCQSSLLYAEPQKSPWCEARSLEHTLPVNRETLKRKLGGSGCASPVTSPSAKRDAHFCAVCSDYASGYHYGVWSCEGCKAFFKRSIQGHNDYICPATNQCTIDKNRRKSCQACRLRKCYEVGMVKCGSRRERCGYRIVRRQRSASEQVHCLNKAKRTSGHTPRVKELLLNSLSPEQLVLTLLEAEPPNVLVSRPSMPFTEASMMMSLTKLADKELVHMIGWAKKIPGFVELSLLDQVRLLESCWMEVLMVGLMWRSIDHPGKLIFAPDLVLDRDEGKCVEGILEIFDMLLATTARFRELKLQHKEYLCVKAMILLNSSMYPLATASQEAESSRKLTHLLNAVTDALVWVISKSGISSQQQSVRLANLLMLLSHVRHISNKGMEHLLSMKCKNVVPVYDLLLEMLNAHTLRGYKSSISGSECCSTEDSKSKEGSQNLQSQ
T1 sequence (P19785 whole entry, looked up): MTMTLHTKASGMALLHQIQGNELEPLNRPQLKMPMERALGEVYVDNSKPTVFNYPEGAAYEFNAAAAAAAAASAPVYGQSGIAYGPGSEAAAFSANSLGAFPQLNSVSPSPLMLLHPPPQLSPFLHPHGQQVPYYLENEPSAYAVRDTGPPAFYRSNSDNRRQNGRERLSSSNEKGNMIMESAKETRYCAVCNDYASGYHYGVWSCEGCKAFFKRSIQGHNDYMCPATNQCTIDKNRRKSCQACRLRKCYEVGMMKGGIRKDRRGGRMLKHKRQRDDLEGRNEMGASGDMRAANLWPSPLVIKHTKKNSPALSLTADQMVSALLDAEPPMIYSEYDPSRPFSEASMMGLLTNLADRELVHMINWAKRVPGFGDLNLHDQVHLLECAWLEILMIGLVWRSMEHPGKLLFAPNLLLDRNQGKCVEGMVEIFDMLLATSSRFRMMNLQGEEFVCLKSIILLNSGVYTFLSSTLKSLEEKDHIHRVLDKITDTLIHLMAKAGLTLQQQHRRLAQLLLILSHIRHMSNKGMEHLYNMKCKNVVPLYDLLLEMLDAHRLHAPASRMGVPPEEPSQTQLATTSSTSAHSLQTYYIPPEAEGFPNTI

Question: How did the RBA [1] turn out when `CCC(c1ccc(O)cc1C)C(CC)c1ccc(O)cc1C` (centres undefined) was run?
Answer: Its RBA is 8.5.

Question: With `CCC(c1ccc(O)c(CO)c1)C(CC)c1ccc(O)c(CO)c1` (centres undefined) as the compound, how does the RBA [1] read?
Answer: The RBA was 0.71.

Question: With `CCC(c1ccc(F)c(O)c1)C(CC)c1ccc(F)c(O)c1` (centres undefined) as the compound, how does the RBA [1] read?
Answer: The RBA was 1.1.

Question: And the Activity [2]?
Answer: The Activity was 13.5.

Question: What about the Activity [3] of the same compound?
Answer: The Activity was 34.2.

Question: And the Activity [4]?
Answer: Its Activity is 22.4.

Question: What about the Activity [5] of the same compound?
Answer: The Activity was 28.6.

Question: And the Activity [6]?
Answer: Its Activity is 24.4.

Question: And the Activity [7]?
Answer: Its Activity is 30.2.

Question: What about the Activity [8] of the same compound?
Answer: Its Activity is 24.7.

Question: And the Activity [9]?
Answer: The Activity was 18.5.

Question: And the Activity [10]?
Answer: The Activity was 31.8.

Question: What about the Activity [11] of the same compound?
Answer: Its Activity is 32.6.

Question: And the Activity [12]?
Answer: Its Activity is 8.7.

Question: And the Activity [13]?
Answer: The Activity was 25.4.

Question: What about the Activity [14] of the same compound?
Answer: Its Activity is 8.9.

Question: What about the Activity [15] of the same compound?
Answer: Its Activity is 32.8.

Question: And the inhibition [16]?
Answer: Its inhibition is 50%.

Question: What about the inhibition [17] of the same compound?
Answer: The inhibition was 25%.

Question: What about the inhibition [18] of the same compound?
Answer: Its inhibition is 32%.

Question: And the inhibition [19]?
Answer: Its inhibition is 60%.

Question: And the inhibition [20]?
Answer: Its inhibition is 7%.

Question: What about the inhibition [21] of the same compound?
Answer: Its inhibition is 51%.

Question: Which RBA [1] does the source give for `CCC(c1cc(O)cc(Cl)c1)C(CC)c1cc(O)cc(Cl)c1` (centres undefined) here?
Answer: The RBA was 0.03.

Question: How did the RBA [1] turn out when `CCC(c1ccc(O)c(Cl)c1)C(CC)c1ccc(O)c(Cl)c1` (centres undefined) was run?
Answer: Its RBA is 1.6.

Question: How did the RBA [1] turn out when `CCC(c1ccc(COC)c(O)c1)C(CC)c1ccc(COC)c(O)c1` (centres undefined) was run?
Answer: The RBA was 0.03.

Question: With `CCC(c1ccc(O)c(F)c1)C(CC)c1ccc(O)c(F)c1` (centres undefined) as the compound, how does the RBA [1] read?
Answer: Its RBA is 16.

Question: How did the RBA [1] turn out when `CCC(c1ccc(CO)c(O)c1)C(CC)c1ccc(CO)c(O)c1` (centres undefined) was run?
Answer: The RBA was 0.03.

Question: Which RBA [1] does the source give for `CCC(c1ccc(Cl)c(O)c1)C(CC)c1ccc(Cl)c(O)c1` (centres undefined) here?
Answer: The RBA was 0.07.

Question: `CCC(c1ccc(O)c(COC)c1)C(CC)c1ccc(O)c(COC)c1` (centres undefined) was tested. Which RBA [1] did it give?
Answer: Its RBA is 0.55.

Question: For `CCC(c1ccc(Br)c(O)c1)C(CC)c1ccc(Br)c(O)c1` (centres undefined), which RBA [1] is on record?
Answer: Its RBA is 0.03.

Question: Which RBA [1] does the source give for `CCC(c1ccc(O)c(Br)c1)C(CC)c1ccc(O)c(Br)c1` (centres undefined) here?
Answer: The RBA was 0.25.

Question: Which RBA [1] does the source give for `CCC(c1cc(O)ccc1O)C(CC)c1cc(O)ccc1O` (centres undefined) here?
Answer: The RBA was under 0.01.

Question: Which results are given for `CCC(c1cc(O)ccc1F)C(CC)c1cc(O)ccc1F` (centres undefined)?
Answer: RBA [1]: 7; Activity [2]: 13.7; Activity [22]: 38.9; Activity [4]: 41.2; Activity [23]: 37.8; Activity [12]: 13.1; Activity [24]: 15.5; Activity [25]: 23.2; Activity [26]: 39; Activity [27]: 34.6

Question: `CCc1cc(C(CC)C(CC)c2ccc(O)c(CC)c2)ccc1O` (centres undefined) was tested. Which RBA [1] did it give?
Answer: The RBA was 1.2.

Question: For `CCC(c1cc(O)ccc1Cl)C(CC)c1cc(O)ccc1Cl` (centres undefined), which RBA [1] is on record?
Answer: The RBA was 4.2.

Question: What about the Activity [2] of the same compound?
Answer: Its Activity is 13.7.

Question: What about the Activity [3] of the same compound?
Answer: The Activity was 40.6.

Question: What about the Activity [22] of the same compound?
Answer: The Activity was 41.

Question: What about the Activity [4] of the same compound?
Answer: The Activity was 41.5.

Question: What about the Activity [12] of the same compound?
Answer: The Activity was 13.7.

Question: What about the Activity [24] of the same compound?
Answer: The Activity was 25.1.

Question: And the Activity [25]?
Answer: The Activity was 47.8.

Question: What about the Activity [26] of the same compound?
Answer: The Activity was 41.6.

Question: What about the Activity [27] of the same compound?
Answer: Its Activity is 38.5.

Question: What about the Activity [28] of the same compound?
Answer: Its Activity is 16.7.

Question: For `CCC(c1ccc([N+](=O)[O-])c(O)c1)C(CC)c1ccc([N+](=O)[O-])c(O)c1` (centres undefined), which RBA [1] is on record?
Answer: Its RBA is 0.02.

Question: Which RBA [1] does the source give for `CCC(c1ccc(O)c(CN(C)C)c1)C(CC)c1ccc(O)c(CN(C)C)c1` (centres undefined) here?
Answer: Its RBA is 0.04.

Question: How did the RBA [1] turn out when `CCC(c1ccc(O)cc1F)C(CC)c1ccc(O)cc1F` (centres undefined) was run?
Answer: Its RBA is 6.5.

Question: Which RBA [1] does the source give for `CCC(c1ccc(O)c(C(C)=O)c1)C(CC)c1ccc(O)c(C(C)=O)c1` (centres undefined) here?
Answer: The RBA was under 0.01.
